Where a chain is given by its changes, count along the chain named. pKd: −log10 of the molar value.
How the values were obtained:
MV4-11 cells [1] = assay: Annexin/PI flow cytometry, MV4-11 cells; format: cell-based, human; settings: 0.5 µM, 72 hours
In short: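 MV4-11 cells were collected together with their culture medium, washed in ice-cold PBS and stained with Annexin V/Pacific Blue in HEPES/NaCl/CaCl2 binding buffer for 15 min at room temperature in the dark. Propidium iodide in buffer was added before flow cytometry. Early (annexin+, PI−) and late (annexin+, PI+) apoptotic cells were counted over 50,000 events.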

AURORA-A^P191W = target: T1, AURORA-A^P191W (Homo sapiens, UniProt O14965, P191W); assay: HiBiT assay of AURORA-A^P191W in MV4-11 cells; format: cell-based; settings: 6 hours
T1 sequence (O14965 1-403 P191W): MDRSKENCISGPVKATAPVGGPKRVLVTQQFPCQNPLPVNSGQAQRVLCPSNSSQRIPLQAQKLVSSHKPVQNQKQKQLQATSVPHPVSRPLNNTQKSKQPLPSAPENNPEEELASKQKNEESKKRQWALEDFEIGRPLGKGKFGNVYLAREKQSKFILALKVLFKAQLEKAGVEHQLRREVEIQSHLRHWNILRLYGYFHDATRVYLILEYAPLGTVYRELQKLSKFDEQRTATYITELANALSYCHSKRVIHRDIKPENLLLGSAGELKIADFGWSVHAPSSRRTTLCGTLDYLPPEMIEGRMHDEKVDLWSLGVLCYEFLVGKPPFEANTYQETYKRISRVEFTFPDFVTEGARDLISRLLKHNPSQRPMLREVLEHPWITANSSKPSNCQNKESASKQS
In short: (§1)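 HiBiT-tagged wild-type or mutant AURORA-A was expressed stably in MV4-11 cells (infected twice, 24 h apart, selected 72 h after infection). Cells were exposed to serial dilutions of the test compound for 6 h and lysed with lytic detection reagent containing the LgBiT fragment. Luminescence was then read. DC50 and DCmax were derived from the concentration–response data.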

[2] = target: AURORA-A/CEREBLON(TBD) complex (Homo sapiens, UniProt O14965+Q96SW2); assay: Isothermal titration calorimetry, ternary complex; format: binding
AURORA-A mRNA = assay: Quantitative real-time PCR of AURORA-A mRNA in MV4-11 cells; format: cell-based, human; settings: 0.1 µM
In short: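 MV4-11 cells were exposed for 6 h, and RNA and protein were isolated in parallel. AURORA-A mRNA was measured by RT-qPCR and normalised to DMSO-treated control cells; bars are means of technical replicates.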

[3] = target: CEREBLON thalidomide-binding domain (TBD) (Homo sapiens, UniProt Q96SW2); assay: Isothermal titration calorimetry, CEREBLON-TBD into JB170
MV4-11 cells [4] = assay: BrdU/PI flow cytometry, cell cycle distribution of MV4-11 cells; format: cell-based, human; settings: 0.5 µM, 12 hours
In short: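 Cells were pulsed with 10 µM BrdU for 1 h, washed in ice-cold PBS and fixed overnight in 80% ethanol at −20 °C. After a 1% BSA/PBS-T wash, they were stained 30 min at 37 °C with RNase A (24 µg/ml) and propidium iodide (54 µM), then analysed by flow cytometry. For IMR5, the EtOH-treated cells of the doxycycline-inducible line served as the non-overexpressing cells.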

[5] = target: AURORA-B^R160L,E162T,K165R (Homo sapiens, UniProt Q96GD4, E161T/K164R/R159L); assay: Immunoblot of HA-tagged AURORA-B swap mutant x3 in MV4-11 cells; format: cell-based; settings: 6 hours
[6] = target: AURORA-A-CEREBLON complex (Homo sapiens, UniProt O14965+Q96SW2); assay: HA immunoprecipitation of AURORA-A, co-precipitated CEREBLON; format: binding; settings: MV4-11 cell extracts, 0.5 µM degrader
AURORA-A^K162R = AURORA-A^K162R (Homo sapiens, UniProt O14965+Q96SW2, I57V/K162R); assay: Immunoblot of HA-tagged kinase-dead AURORA-A^K162R; format: cell-based; settings: 1 µM, 18 hours
AURORA-A = target: T2, AURORA-A (Homo sapiens, UniProt O14965); assay: HiBiT assay: AURORA-A levels based on luciferase measurements in MV4-11 cells; format: cell-based
T2 sequence (O14965 1-403): T1 sequence (O14965 1-403 P191W) with W191P
In short: as §1

AURORA-A-CEREBLON complex, sequence (O14965 whole entry): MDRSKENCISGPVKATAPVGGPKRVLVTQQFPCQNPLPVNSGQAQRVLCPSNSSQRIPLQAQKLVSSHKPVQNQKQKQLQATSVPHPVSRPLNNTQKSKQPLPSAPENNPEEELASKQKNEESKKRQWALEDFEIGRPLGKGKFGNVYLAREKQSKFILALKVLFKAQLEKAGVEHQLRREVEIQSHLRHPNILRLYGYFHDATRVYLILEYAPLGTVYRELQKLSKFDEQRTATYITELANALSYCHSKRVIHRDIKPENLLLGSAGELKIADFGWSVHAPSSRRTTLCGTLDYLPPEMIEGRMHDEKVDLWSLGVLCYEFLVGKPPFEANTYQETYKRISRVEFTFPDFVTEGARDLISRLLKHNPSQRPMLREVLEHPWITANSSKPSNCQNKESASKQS
AURORA-A-CEREBLON complex, sequence (Q96SW2 whole entry): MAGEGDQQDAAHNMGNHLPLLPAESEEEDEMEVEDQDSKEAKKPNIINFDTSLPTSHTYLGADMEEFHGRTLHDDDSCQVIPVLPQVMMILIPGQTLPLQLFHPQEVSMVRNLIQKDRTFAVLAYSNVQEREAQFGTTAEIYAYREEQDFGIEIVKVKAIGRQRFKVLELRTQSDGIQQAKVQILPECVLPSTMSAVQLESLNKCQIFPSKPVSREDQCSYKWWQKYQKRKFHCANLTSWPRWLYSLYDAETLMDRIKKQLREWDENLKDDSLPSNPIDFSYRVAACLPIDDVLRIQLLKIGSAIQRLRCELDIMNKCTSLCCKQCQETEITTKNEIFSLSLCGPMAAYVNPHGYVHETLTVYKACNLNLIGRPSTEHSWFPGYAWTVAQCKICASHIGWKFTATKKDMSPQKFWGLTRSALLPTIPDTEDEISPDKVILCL
AURORA-A-CEREBLON complex, sequence (Q16531 whole entry partner): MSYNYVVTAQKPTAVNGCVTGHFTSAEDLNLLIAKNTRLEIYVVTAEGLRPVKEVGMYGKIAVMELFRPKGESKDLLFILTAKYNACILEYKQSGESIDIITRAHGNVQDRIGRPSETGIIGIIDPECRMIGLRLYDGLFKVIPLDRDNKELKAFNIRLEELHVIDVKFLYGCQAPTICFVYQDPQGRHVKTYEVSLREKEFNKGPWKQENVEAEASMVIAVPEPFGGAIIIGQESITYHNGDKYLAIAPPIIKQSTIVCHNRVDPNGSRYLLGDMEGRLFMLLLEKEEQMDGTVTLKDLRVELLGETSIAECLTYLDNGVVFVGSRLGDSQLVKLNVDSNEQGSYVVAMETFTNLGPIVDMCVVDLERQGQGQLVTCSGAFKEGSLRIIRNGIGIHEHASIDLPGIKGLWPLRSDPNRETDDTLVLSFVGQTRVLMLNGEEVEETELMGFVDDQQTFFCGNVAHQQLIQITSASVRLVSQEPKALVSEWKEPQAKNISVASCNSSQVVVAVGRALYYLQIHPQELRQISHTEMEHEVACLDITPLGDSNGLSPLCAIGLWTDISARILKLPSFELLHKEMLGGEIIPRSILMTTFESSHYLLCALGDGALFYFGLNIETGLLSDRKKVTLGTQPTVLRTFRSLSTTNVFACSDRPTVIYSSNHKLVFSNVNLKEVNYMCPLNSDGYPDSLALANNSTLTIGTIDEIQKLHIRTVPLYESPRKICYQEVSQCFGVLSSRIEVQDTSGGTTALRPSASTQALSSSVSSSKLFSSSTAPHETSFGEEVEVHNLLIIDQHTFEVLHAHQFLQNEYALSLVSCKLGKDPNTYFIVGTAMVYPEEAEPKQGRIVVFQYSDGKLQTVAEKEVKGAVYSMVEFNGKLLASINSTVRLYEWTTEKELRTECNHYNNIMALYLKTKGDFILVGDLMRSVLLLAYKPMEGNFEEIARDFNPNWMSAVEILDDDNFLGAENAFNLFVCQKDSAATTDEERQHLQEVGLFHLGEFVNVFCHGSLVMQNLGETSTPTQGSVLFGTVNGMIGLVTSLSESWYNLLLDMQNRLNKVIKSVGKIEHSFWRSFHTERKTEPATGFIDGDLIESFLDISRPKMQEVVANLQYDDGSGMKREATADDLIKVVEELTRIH
AURORA-A^K162R, sequence (O14965 whole entry I57V/K162R): as the sequence (O14965 whole entry) above, with I57V, K162R counted along it
AURORA-A^K162R, sequence (Q96SW2 whole entry): as the sequence (Q96SW2 whole entry) above
AURORA-A^K162R, sequence (Q16531 whole entry partner): as the sequence (Q16531 whole entry partner) above
CEREBLON thalidomide-binding domain (TBD), sequence (Q96SW2 320-428): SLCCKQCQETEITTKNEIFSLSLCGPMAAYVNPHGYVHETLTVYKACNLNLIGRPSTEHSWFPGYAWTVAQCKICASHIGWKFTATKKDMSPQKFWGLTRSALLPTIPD
AURORA-B^R160L,E162T,K165R, sequence (Q96GD4 1-345 isoform Q96GD4-5 R160L/E162T/K165R): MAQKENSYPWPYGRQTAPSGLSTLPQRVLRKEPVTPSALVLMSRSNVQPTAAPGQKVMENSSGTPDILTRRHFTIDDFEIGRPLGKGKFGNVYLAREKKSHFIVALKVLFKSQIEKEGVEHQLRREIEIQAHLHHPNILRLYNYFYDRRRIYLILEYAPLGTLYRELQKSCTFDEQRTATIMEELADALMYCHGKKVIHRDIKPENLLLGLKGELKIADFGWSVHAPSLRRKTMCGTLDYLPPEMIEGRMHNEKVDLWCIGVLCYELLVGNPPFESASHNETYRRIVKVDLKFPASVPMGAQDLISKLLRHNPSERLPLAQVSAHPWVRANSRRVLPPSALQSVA
AURORA-A/CEREBLON(TBD) complex, sequence (O14965 122-403): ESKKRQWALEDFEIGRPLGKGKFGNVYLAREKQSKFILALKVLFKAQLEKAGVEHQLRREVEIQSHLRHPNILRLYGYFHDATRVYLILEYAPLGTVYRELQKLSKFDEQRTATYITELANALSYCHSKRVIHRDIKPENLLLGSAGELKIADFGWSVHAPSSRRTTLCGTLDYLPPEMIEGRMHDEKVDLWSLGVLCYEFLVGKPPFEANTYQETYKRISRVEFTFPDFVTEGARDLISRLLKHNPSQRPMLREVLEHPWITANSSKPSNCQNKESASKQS
AURORA-A/CEREBLON(TBD) complex, sequence (Q96SW2 320-428): as the sequence (Q96SW2 320-428) above

## COc1cc(Nc2ncc3c(n2)-c2ccc(Cl)cc2C(c2c(F)cccc2OC)=NC3)ccc1C(=O)NCCOCCOCCNC(=O)COc1cccc2c1C(=O)N(C1CCC(=O)NC1=O)C2=O (centres unmarked) [JB170]
MV4-11 cells [1]
  annexin-positive cells: 56%
AURORA-A^P191W
  JB170-mediated depletion of AURORA-A^P191W: abolished JB170-mediated depletion
[2]
  pKd: 6.74
AURORA-A mRNA
  AURORA-A mRNA levels: not reduced
[3]
  pKd: 5.16
MV4-11 cells [4]
  cell cycle distribution: delayed or arrested S-phase progression
[5]
  JB170-mediated degradation of AURORA-B^R160L,E162T,K165R with respect to AURORA-A: strongly attenuated
[6]
  CEREBLON co-precipitation with HA-tagged AURORA-A: efficient CEREBLON co-precipitation
AURORA-A^K162R
  depletion of AURORA-A^K162R: depleted by JB170 to a similar degree as the unmutated protein
AURORA-A; HiBiT-AURORA-A, 6 hours
  concentration of maximal depletion of AURORA-A (DCmax): 300 nM
AURORA-A; immunoblot and luminescence assays
  concentrations ineffective in depleting AURORA-A (Hook effect): ≥ 10 µM
